Measured values from ChEMBL document CHEMBL1122688, “Antimycotic azoles. 7. Synthesis and antifungal properties of a series of novel triazol-3-ones” (1984).

Key:
Phialophora verrucosa = assay: In vitro antifungal activity against Phialophora verrucosa; format: functional
Method in brief: (§1)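 Fungal growth-inhibition screen (Godefroi method) against dermatophytes, yeasts, moulds and other fungi. The value is the lowest concentration (µg/mL) giving total inhibition of growth, tested up to 100 µg/mL.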

[1] = In vivo activity against vaginal candidoses in rats, measured as the ratio of animals cured/animals infected (C/I) at dose 1.25 mg/kg; C/I = 7/10; format: functional
Aspergillus fumigatus = assay: In vitro antifungal activity against Aspergillus fumigatus; format: functional; method in brief: as §1
[2] = In vitro antifungal activity against Mucor sp; format: functional; method in brief: as §1
[3] = In vivo activity against microsporosis guinea pig, measured as the ratio of animals cured/animals infected (C/I) at dose 10 mg/kg; C/I = 2/2; format: functional
Microsporum canis = assay: In vitro antifungal activity against Microsporum canis; format: functional; method in brief: as §1
[4] = In vivo activity against microsporosis guinea pig, measured as the ratio of animals cured/animals infected (C/I) at dose 2.5 mg/kg; C/I = 5/8; format: functional
Cryptococcus neoformans = assay: In vitro antifungal activity against Cryptococcus neoformans; format: functional; method in brief: as §1
[5] = In vivo activity against vaginal candidoses in rats, measured as the ratio of animals cured/animals infected (C/I) at dose 0.63 mg/kg; C/I = 4/10; format: functional
Sporothrix schenckii = assay: In vitro antifungal activity against Sporothrix schenck ii; format: functional; method in brief: as §1
[6] = In vivo activity against microsporosis guinea pig, measured as the ratio of animals cured/animals infected (C/I) at dose 1.25 mg/kg; C/I = 3/6; format: functional
Saprolegnia = assay: In vitro antifungal activity against Saprolegnia sp; format: functional; method in brief: as §1
Candida albicans = assay: In vitro antifungal activity against Candida albicans; format: functional; method in brief: as §1
Trichophyton rubrum = assay: In vitro antifungal activity against Trichophyton rubrum; format: functional; method in brief: as §1
[7] = In vivo activity against vaginal candidoses in rats, measured as the ratio of animals cured/animals infected (C/I) at dose 2.5 mg/kg; C/I = 7/10; format: functional
Trichophyton benhamiae = assay: In vitro antifungal activity against Trichophyton mentagrophytes; format: functional, Arthroderma benhamiae; method in brief: as §1
Candida tropicalis = assay: In vitro antifungal activity against Candida tropicalis; format: functional; method in brief: as §1
[8] = In vivo activity against microsporosis guinea pig, measured as the ratio of animals cured/animals infected (C/I) at dose 2.5 mg/kg; 0/2; format: functional
[9] = In vivo activity against vaginal candidoses in rats, measured as the ratio of animals cured/animals infected (C/I) at dose 2.5 mg/kg; 0/2; format: functional
[10] = In vivo activity against microsporosis guinea pig, measured as the ratio of animals cured/animals infected (C/I) at dose 10 mg/kg; 1/2; format: functional
[11] = In vivo activity against vaginal candidoses in rats, measured as the ratio of animals cured/animals infected (C/I) at dose 0.63 mg/kg; C/I = 2/12; format: functional
[12] = In vivo activity against microsporosis guinea pig, measured as the ratio of animals cured/animals infected (C/I) at dose 2.5 mg/kg; C/I = 7/12; format: functional
[13] = In vivo activity against microsporosis guinea pig, measured as the ratio of animals cured/animals infected (C/I) at dose 1.25 mg/kg; C/I = 2/6; format: functional
[14] = In vivo activity against microsporosis guinea pig, measured as the ratio of animals cured/animals infected (C/I) at dose 10 mg/kg; C/I = 6/6; format: functional
Rattus norvegicus = assay: In vivo activity against vaginal candidoses in rats, measured as the ratio of animals cured/animals infected (C/I) at dose 1.25 mg/kg; C/I = 12/22; format: functional
[15] = In vivo activity against vaginal candidoses in rats, measured as the ratio of animals cured/animals infected (C/I) at dose 10 mg/kg; C/I = 5/6; format: functional
[16] = In vivo activity against vaginal candidoses in rats, measured as the ratio of animals cured/animals infected (C/I) at dose 2.5 mg/kg; C/I = 20/24; format: functional
[17] = In vivo activity against vaginal candidoses in rats, measured as the ratio of animals cured/animals infected (C/I) at dose 0.63 mg/kg; C/I = 0/2; format: functional
[18] = In vivo activity against vaginal candidoses in rats, measured as the ratio of animals cured/animals infected (C/I) at dose 2.5 mg/kg; C/I = 2/2; format: functional
[19] = In vivo activity against microsporosis guinea pig, measured as the ratio of animals cured/animals infected (C/I) at dose 2.5 mg/kg; C/I = 0/2; format: functional

SMILES: CC(C)Cn1ncn(-c2ccc(N3CCN(c4ccc(OC[C@@H]5COC(Cn6cncn6)(c6ccc(Cl)cc6Cl)O5)cc4)CC3)cc2)c1=O (some centres undefined)
- Inhibition (Phialophora verrucosa): >100 µg/mL
- C/I ratio [1]: 0.7
- Inhibition (Aspergillus fumigatus): >100 µg/mL
- Inhibition [2]: >100 µg/mL
- C/I ratio [3]: 2
- Inhibition (Microsporum canis): >100 µg/mL
- C/I ratio [4]: 0.625
- Inhibition (Cryptococcus neoformans): 100 µg/mL
- C/I ratio [5]: 0.4
- Inhibition (Sporothrix schenckii): >100 µg/mL
- C/I ratio [6]: 0.5
- Inhibition (Saprolegnia): >100 µg/mL
- Inhibition (Candida albicans): 100 µg/mL
- Inhibition (Trichophyton rubrum): 10 µg/mL
- C/I ratio [7]: 0.7
- Inhibition (Trichophyton benhamiae): 10 µg/mL
- Inhibition (Candida tropicalis): 10 µg/mL

SMILES: C=CCn1ncn(-c2ccc(N3CCN(c4ccc(OC[C@@H]5COC(Cn6ccnc6)(c6ccc(Cl)cc6Cl)O5)cc4)CC3)cc2)c1=O (some centres undefined)
- C/I ratio [8]: 0
- Lowest level of total inhibition (Microsporum canis): > 100 µg/mL
- C/I ratio [9]: 0
- C/I ratio [10]: 1

SMILES: CC(C)n1ncn(-c2ccc(N3CCN(c4ccc(OC[C@@H]5COC(Cn6cncn6)(c6ccc(Cl)cc6Cl)O5)cc4)CC3)cc2)c1=O (some centres undefined)
- C/I ratio [11]: 0.167
- Inhibition (Phialophora verrucosa): >100 µg/mL
- Inhibition (Aspergillus fumigatus): >100 µg/mL
- C/I ratio [12]: 0.583 (not active)
- Inhibition [2]: >100 µg/mL
- C/I ratio [13]: 2
- Inhibition (Microsporum canis): >100 µg/mL
- C/I ratio [14]: 1
- Inhibition (Cryptococcus neoformans): >100 µg/mL
- C/I ratio (Rattus norvegicus): 0.545
- C/I ratio [15]: 0.833
- Inhibition (Sporothrix schenckii): >100 µg/mL
- Inhibition (Saprolegnia): >100 µg/mL
- Inhibition (Candida albicans): >100 µg/mL
- Inhibition (Trichophyton rubrum): >100 µg/mL
- C/I ratio [16]: 0.833
- Inhibition (Trichophyton benhamiae): 100 µg/mL
- Inhibition (Candida tropicalis): >100 µg/mL

SMILES: CCC(C)n1nc(C)n(-c2ccc(N3CCN(c4ccc(OC[C@@H]5COC(Cn6cncn6)(c6ccc(Cl)cc6Cl)O5)cc4)CC3)cc2)c1=O (some centres undefined)
- Inhibition (Phialophora verrucosa): >100 µg/mL
- Inhibition (Aspergillus fumigatus): >100 µg/mL
- C/I ratio [17]: 0
- Inhibition [2]: >100 µg/mL
- C/I ratio [3]: 2
- Inhibition (Microsporum canis): >100 µg/mL
- Inhibition (Cryptococcus neoformans): >100 µg/mL
- Inhibition (Sporothrix schenckii): >100 µg/mL
- C/I ratio [18]: 1
- Inhibition (Saprolegnia): >100 µg/mL
- Inhibition (Candida albicans): 10 µg/mL
- Inhibition (Trichophyton rubrum): >100 µg/mL
- C/I ratio [19]: 0
- Inhibition (Trichophyton benhamiae): 100 µg/mL
- Inhibition (Candida tropicalis): >100 µg/mL
